This passage reports IC50, Activity and inhibition results from ChEMBL document CHEMBL2057127, “Design, synthesis, modeling, biological evaluation and photoaffinity labeling studies of novel series of photoreactive benzamide probes for histone deacetylase 2” (Bioorg Med Chem Lett, 2012).

The target in experiment [1] is T1, Histone deacetylase 1 (Homo sapiens, UniProt Q13547). As to the kind of experiment: Inhibition of human recombinant HDAC1 using Boc-L-Lys (Ac)-AMC as substrate preincubated with compound for 5 mins measured after 35 mins by spectrofluorometric analysis.
T1 sequence (Q13547 whole entry): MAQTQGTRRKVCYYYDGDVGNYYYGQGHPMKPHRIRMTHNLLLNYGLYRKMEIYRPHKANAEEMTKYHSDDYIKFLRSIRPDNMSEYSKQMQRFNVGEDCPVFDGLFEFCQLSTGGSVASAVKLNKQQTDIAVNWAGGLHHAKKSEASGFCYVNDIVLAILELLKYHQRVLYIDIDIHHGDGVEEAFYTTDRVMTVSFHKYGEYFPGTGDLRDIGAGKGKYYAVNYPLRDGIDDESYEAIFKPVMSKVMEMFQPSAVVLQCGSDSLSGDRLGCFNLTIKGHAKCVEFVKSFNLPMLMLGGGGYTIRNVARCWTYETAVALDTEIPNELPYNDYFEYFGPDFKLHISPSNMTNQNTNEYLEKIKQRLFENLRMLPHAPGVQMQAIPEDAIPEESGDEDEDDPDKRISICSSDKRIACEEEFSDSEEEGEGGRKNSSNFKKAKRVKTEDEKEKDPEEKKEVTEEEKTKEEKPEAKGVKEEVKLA
Experiment [2] has as its target T1, Histone deacetylase 1. As to the kind of experiment: Inhibition of human recombinant HDAC1 using Boc-L-Lys (Ac)-AMC as substrate preincubated with compound for 3 hrs measured after 35 mins by spectrofluorometric analysis.
Experiment [3] has as its target T2, Histone deacetylase 2 (Homo sapiens, UniProt Q92769). The experiment is described as follows: Inhibition of human recombinant HDAC2 using Boc-L-Lys (Ac)-AMC as substrate preincubated with compound for 5 mins measured after 35 mins by spectrofluorometric analysis.
Experiment [4] deals with T2, Histone deacetylase 2. The experiment is described as follows: Inhibition of human recombinant HDAC2 using Boc-L-Lys (Ac)-AMC as substrate preincubated with compound for 3 hrs measured after 35 mins by spectrofluorometric analysis.
Experiment [5] deals with T2, Histone deacetylase 2. The experiment is described as follows: Binding affinity to His-tagged human HDAC2 assessed as decrease in biotinylation of HDAC2 at 25 uM preincubated for 24 hrs measured after 1 hr by Western blot analysis in presence of five-fold molar excess of Trichostatin A. On the technique in general: In western blotting, separated proteins are transferred to a membrane and probed.

For experiment [6], the target named is T1, Histone deacetylase 1. The experiment is described as follows: Inhibition of HDAC1 in human MDA-MB-231 cells assessed as inhibition of H4 deacetylation at 50 uM after 24 hrs by Western blot analysis. Type of experiment: cell-based. Summed up: (§1)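 MDA-MB-231 cells grown to 90% confluence in DMEM/10% FBS and treated with probes (50 µM final) or DMSO for 24 h at 37 °C, 5% CO2. Cells lysed in RIPA buffer with protease/phosphatase inhibitors, 25 µg total protein run on SDS-PAGE. Western blot with anti-acetyl histone H4, GAPDH as loading control; three independent experiments.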

In experiment [7] the target is T2, Histone deacetylase 2. As to the kind of experiment: Inhibition of HDAC2 in human MDA-MB-231 cells assessed as inhibition of H4 deacetylation at 50 uM after 24 hrs by Western blot analysis. It is filed as cell-based. Summed up: as §1
Experiment [8] deals with Histone deacetylase 3 (Homo sapiens) (UniProt O15379). The experiment is described as follows: Inhibition of human recombinant HDAC3 using Boc-L-Lys (Ac)-AMC as substrate at 10 uM by spectrofluorometric analysis. To be noted: TDE = time-dependent effect.
Sequence of Histone deacetylase 3 (Homo sapiens) (O15379 whole entry): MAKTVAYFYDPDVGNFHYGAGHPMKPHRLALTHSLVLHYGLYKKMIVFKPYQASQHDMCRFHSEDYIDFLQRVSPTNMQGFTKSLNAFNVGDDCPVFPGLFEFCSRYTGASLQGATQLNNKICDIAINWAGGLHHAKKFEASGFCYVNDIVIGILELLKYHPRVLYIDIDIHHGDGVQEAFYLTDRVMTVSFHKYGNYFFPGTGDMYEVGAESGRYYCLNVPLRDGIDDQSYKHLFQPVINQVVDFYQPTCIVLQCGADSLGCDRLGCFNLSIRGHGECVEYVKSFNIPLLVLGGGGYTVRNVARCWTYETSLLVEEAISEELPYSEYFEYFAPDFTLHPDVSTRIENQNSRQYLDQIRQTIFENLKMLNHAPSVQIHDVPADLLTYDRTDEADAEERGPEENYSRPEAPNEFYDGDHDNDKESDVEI
Experiment [9] has as its target T3, Histone deacetylase 8 (Homo sapiens) (UniProt Q9BY41).
T3 sequence (whole entry): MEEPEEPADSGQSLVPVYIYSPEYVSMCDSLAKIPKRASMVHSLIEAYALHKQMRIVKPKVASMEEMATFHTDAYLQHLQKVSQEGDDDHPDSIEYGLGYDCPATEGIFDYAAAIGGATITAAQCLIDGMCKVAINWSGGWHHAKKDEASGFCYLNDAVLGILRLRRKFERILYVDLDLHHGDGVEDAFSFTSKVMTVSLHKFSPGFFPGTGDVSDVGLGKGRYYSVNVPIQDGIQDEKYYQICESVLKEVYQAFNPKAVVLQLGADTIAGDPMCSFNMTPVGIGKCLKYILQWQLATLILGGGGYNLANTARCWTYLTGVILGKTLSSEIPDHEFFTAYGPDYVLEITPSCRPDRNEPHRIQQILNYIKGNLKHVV
As to the kind of experiment: Inhibition of human recombinant HDAC8 using BML-KI-178 as substrate at 10 uM by spectrofluorometric analysis. To be noted: TDE = time-dependent effect.

Experiment [10] concerns the target T2, Histone deacetylase 2. As to the kind of experiment: Inhibition of human recombinant HDAC2 using Boc-L-Lys (Ac)-AMC as substrate preincubated with compound for 24 hrs measured after 35 mins by spectrofluorometric analysis.

The structures appear in SMILES notation. pIC50: −log10 of the molar value. Calls of active or inactive are those of the source. No cut-off for these calls is given here.

T2 sequence (Q92769 whole entry): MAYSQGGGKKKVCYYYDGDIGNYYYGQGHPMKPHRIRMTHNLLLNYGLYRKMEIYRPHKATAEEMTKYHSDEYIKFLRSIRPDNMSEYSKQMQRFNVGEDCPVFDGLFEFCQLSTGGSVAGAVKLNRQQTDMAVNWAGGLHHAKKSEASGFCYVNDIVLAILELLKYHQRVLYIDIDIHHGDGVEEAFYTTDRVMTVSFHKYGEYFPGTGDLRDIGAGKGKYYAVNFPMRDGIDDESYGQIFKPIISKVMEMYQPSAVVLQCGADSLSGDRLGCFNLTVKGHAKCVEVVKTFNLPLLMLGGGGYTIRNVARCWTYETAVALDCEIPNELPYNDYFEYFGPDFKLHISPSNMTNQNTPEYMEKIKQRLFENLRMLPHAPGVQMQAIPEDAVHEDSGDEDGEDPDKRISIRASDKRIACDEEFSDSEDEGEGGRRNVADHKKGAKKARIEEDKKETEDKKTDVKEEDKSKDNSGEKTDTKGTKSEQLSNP

As a reminder, the pIC50 is the IC50 on a negative log10 scale, so that one unit is a factor of ten. `[N-]=[N+]=NCCOc1ccc(C(=O)Nc2cc(-c3ccccc3)ccc2N)cc1N=[N+]=[N-]`: the pIC50 in [1] is 4.64; in [2], 5.57; in experiment [3] it was 4.47; in experiment [4] it was 5.19. For the same compound, in experiment [5], the outcome was Active. Besides, the inhibition entry in experiment [6] and in experiment [7] was “Active” in each case. Also, the inhibition result in experiment [8] and in experiment [9] was “tde” throughout.

For the compound `Nc1ccc(-c2ccccc2)cc1NC(=O)c1ccc(CNC(=O)OCc2ccccc2)cc1`, the inhibition entry in experiment [8] and in [9] was “tde” in each case.

`[N-]=[N+]=NCc1cc(COC(=O)NCc2ccc(C(=O)Nc3cc(-c4cccs4)ccc3N)cc2)cc(N=[N+]=[N-])c1`: the outcome in [5] was Active. Moreover, the inhibition result in experiment [6] and in experiment [7] was “Active” each time. Moreover, the inhibition result in experiment [8] and in [9] was “tde” in each case.

Take `[N-]=[N+]=NCCC(=O)Nc1ccc(C(=O)Nc2cc(N=[N+]=[N-])ccc2N)cc1`: in [5], the outcome was Active. Further, the inhibition entry in experiment [8] and in [9] was “tde” throughout.

Consider `[N-]=[N+]=NCc1cc(N=[N+]=[N-])cc(C(=O)Nc2cc(-c3ccccc3)ccc2N)c1`, for which the result in [5] was Active. Besides, the inhibition result in experiment [6] and in experiment [7] was “Active” in each case. The inhibition entry in experiment [8] and in experiment [9] was “tde” throughout.

As for `Nc1ccc(-c2ccccc2)cc1NC(=O)c1ccccc1`, the pIC50 in experiment [1] is 6.39; in [2], 7.28; in [3], 5.92; in experiment [4], 6.46; in experiment [10] it was 6.85. The inhibition result in experiment [8] and in experiment [9] was “tde” in each case.

Consider `[N-]=[N+]=Nc1cccc(COC(=O)NCc2ccc(C(=O)Nc3cc(-c4ccccc4)ccc3N)cc2)c1`, for which the pIC50 in experiment [1] is 5.42; in experiment [2], 6.11; in [3] it was 5.42; in experiment [4] it was 6.00; in experiment [10] it was 6.49. The inhibition entry in [6] and in experiment [7] was “Active” each time. The inhibition entry in experiment [8] and in [9] was “tde” in each case.

In the case of `[N-]=[N+]=NCc1cc(N=[N+]=[N-])cc(C(=O)Nc2cc(-c3cccs3)ccc2N)c1`, the pIC50 in experiment [1] is 5.25; in [2] it was 5.85. Also, in [5], the outcome was Active. Further, the inhibition entry in experiment [6] and in [7] was “Active” throughout. Also, the inhibition entry in [8] and in [9] was “tde” in each case.

For the compound `[N-]=[N+]=NCCOc1ccc(C(=O)Nc2cc(-c3cccs3)ccc2N)cc1N=[N+]=[N-]`, the pIC50 in experiment [1] is 4.74; in [2], 5.42; in experiment [3] it was 4.77; in [4], 5.18. Moreover, in [5], the outcome was Active. The inhibition entry in experiment [6] and in experiment [7] was “Active” in each case. Also, the inhibition entry in [8] and in [9] was “tde” each time.

As for `[N-]=[N+]=NCc1cc(COC(=O)NCc2ccc(C(=O)Nc3cc(-c4ccccc4)ccc3N)cc2)cc(N=[N+]=[N-])c1`, the result in experiment [5] was Active. In addition, the inhibition result in [6] and in experiment [7] was “Active” each time. Further, the inhibition result in [8] and in experiment [9] was “tde” each time.

Turning to `[N-]=[N+]=Nc1ccc(C(=O)Nc2cc(-c3ccccc3)ccc2N)cc1`, the inhibition result in [6] and in [7] was “Active” in each case. Further, the inhibition entry in [8] and in experiment [9] was “tde” throughout.

With `[N-]=[N+]=Nc1ccc(C(=O)Nc2cc(-c3cccs3)ccc2N)cc1`, the inhibition result in experiment [6] and in experiment [7] was “Active” in each case. Moreover, the inhibition result in [8] and in experiment [9] was “tde” in each case.
